Measurements as given in the EternaBench riboswitch data.

System: MS2 coat protein
Test: apparent Kd, MS2 coat protein; higher = weaker binding; RNA-MaP array; FMN 200 µM where present
In short: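 Stalled E. coli RNA polymerase transcribed the designs on Illumina sequencing-chip clusters. SNAP-549-labelled MS2 coat protein was titrated from 0.7 or 1.5 nM, doubling to 3 µM, without and then with constant ligand, in 100 mM Tris-HCl pH 7.5, 80 mM KCl, 4 mM MgCl2, BSA, DTT, yeast tRNA and Tween-20. Per-cluster binding curves were fitted to green signal normalised to red-channel RNA signal and control-cluster median Fmax. The apparent Kd is the median of the filtered fits.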

[1] = designed as: OFF switch for flavin mononucleotide, no ligand
[2] = ligand present: flavin mononucleotide, designed as: OFF switch for flavin mononucleotide
[3] = designed as: ON switch for flavin mononucleotide, no ligand
[4] = ligand present: flavin mononucleotide, designed as: ON switch for flavin mononucleotide

Sequence	apparent Kd [1]	apparent Kd [2]	apparent Kd [3]	apparent Kd [4]
GUAUAUAGUGUGAGGAUAUGCUGGUCCUUGGAUCAGCAGAAGGCACAUGAGGAUCACCCAUGUAGUUUAUUUUA	30.6 nM	89.4 nM		
UUAAAUCAUGUAGGAUAUGCAUGGCGAAGCUACGCAGAAGGACAUGAGGAUCACCCAUGUUAUACCUACCCAGUUCGGUGGGAA	81 nM	241 nM		
CCAGCGUAUGUGAGGAUAUGCUGGUCCUUGGAUCAGCAGAAGGCACAUGAGGAUCACCCAUGUGGUGUCGUUGG	303 nM	37 nM		
GAUGCUAUCGGAGGAUAUUCAUACCGGAAACGGACAUGAGGAUCACCCAUGUGGCGAAAGCCUUGGGAGAAGGCCGAUAGCAUC			610 nM	20.5 nM
CUCUUGUCAGGAUAUACGUACGCUUCGGCGGCGAGGAUCAUGUAGAAGGGACAUGAGGAUCACCCAUGUUAGAC	41.6 nM	44 nM		
CCACAUGAGGAUCACCCAUGUAGGAUAAAUCACGGCUUGGCACAGGAUAUACGGAGCGACGGAUCGUAGAAGGGUGCACUCGGC			8.37 nM	6.07 nM
GAGCGAGGGACAGGAUAUGCGGCGAAACUCGCCGCAGAAGGGUCGACAUGAGGAUCACCCAUGUCCUUACGCUCCAAGUAGAGG			97 nM	488 nM
CACCGUAACUGAGGAUAUCAAACAUGAGGAUCACCCAUGUAAUAAAUGAGAAUUUCGAAUGUACCUGAGAAGGCAGAAACCGGC	38 nM	48.3 nM		
UCAGGCUUCGAGAAGGACAUGAAUCGUAGCAUUGCUACGAUGAAUUAUACAUGAGGAUCACCCAUGUAGGAUAUCGGAGUCUGC		6.34 nM		
GAUCCUCGGUCAGGAUAUCCCGGCCGGCGGCCGGGAGAAGGGACAUGAGGAUCACCCAUGUUUCGGUCCUUACCCGCUUGGGUC	34 nM	37.1 nM		
AUGUCCUGAGGAUAUGGUCCAUUACACAUGAGGAUCACCCAUGUGGGUCUCGCCUGUAGGCCAGAAGGUAGGUCUU	52.8 nM	49.5 nM		
GUGGUCAGACAUGAGGAUCACCCAUGUGGAAUAAAUAACGUCAAGGAUAUACAAUAUAGGAUAUAGUAGAAGGUGAGAUUGGUG			114 nM	113 nM
UUCAUGUGAGGAUAUAGUACUCUUUCUAUUAUUAUUGAGUAUUAGAAGGCACAUGAGGAUCACCCAUGUAGUAC	30.7 nM	16.4 nM		
GUCCUCGGCGAGGAUAUCGGGCGGGUUUUUGUUUGAGAAGGCGUGACAUGAGGAUCACCCAUGUGGCGCGUGGG	41.6 nM	59.3 nM		
GAUUUCUAAGGAUAUACUGAUGUUCCUAAGUCUAGCGGCUCACAUGAGGAUCACCCAUGUAGAAGGUGGAGGUU	27.8 nM	30.1 nM		
AGGAAACAUGAGGAUCACCCAUGUAAGAUAUACACAGGAUAUGCGAAAAGAAACAAAGAAGCAGAAGGGUGGAAAA			35.1 nM	21.2 nM
UCAUAAUAGAUCCUAUUUAUCUACAUGAGGAUCACCCAUGUGCAGGAUAUGCUAAAAUUAAAAUAGCAGAAGGGCAAUAUCAGC	109 nM	365 nM		
GCUAAGGGAGGAUAUACAUGAGGAUCACCCAUGUAGUCGCUGCGUUUCAUUAUCCAAGGUAGAAGGCCCAAAAU	25.4 nM	36 nM		
GCGUGUUGAGGAUAUACGAACAUGUCGCCAGAUGUCAUGGUACAUGAGGAUCACCCAUGUAGAAGGUGGUACGC	263 nM	336 nM		

Sequence	apparent Kd [1]	apparent Kd [2]	apparent Kd [3]	apparent Kd [4]
CUUUUGUGAGGAUAUUAGUAGUAAAUGAUUAAAAUUAUUACUGAGAAGGCACAUGAGGAUCACCCAUGUUCCUC	45.1 nM	655 nM		
GCAGGACAUGAGGAUCACCCAUGUUCAAAAUAUUGAGGAUAUGGAUACGGUAUAUCCGAACCAGAAGGCAACCUGC			20.5 nM	17.1 nM
AAGAGACAUCAGAAGGGAGCCCGAACGCACGGCUCAGGAUAUGAGAUCUUAUGUAGUACGACAUGAGGAUCACCCAUGUCCGCG			36.2 nM	8.27 nM
AAGUUUAACGAAGGAUAUGGUUACAUGAGGAUCACCCAUGUAUUUUUUGUGAUCUUGUUUAAGUUCCAGAAGGUCGUAUACAUA	95.4 nM	305 nM		
UGGAGGUCAGGAUAUGCAUGGCGGGACUUGCGUCGUGGCGUGCAGAAGGGACAUGAGGAUCACCCAUGUGGAGC	64.5 nM	83.7 nM		
AUAGCAACAUGAGGAUCACCCAUGUAGGAUAUCGCUAUUGUAAUCAUGAAACAUGAUUACAAUAGCGAGAAGGACAUAUGCUAA	7.84 nM	10.2 nM		
AAGAAGUCAGGAUAUCCAUGGCGGCACUUGCGUGGUGGCGUGGAGAAGGGACAUGAGGAUCACCCAUGUAAAGG	149 nM	173 nM		
GUCAGUUCGUGAGGAUAUACAACACUGCUUCGGCAGUGUAUUAAGAUCACAUGAGGAUCACCCAUGUAGAAGGCACGAGCUGAU	14 nM	269 nM		
AUUUAUUAGUAAGGAUAUACUAGCGAUUAGCUUGUAGAAGGUACAGUCUUAUGUAUAGCAUGUUAACAUGAGGAUCACCCAUGU			23.2 nM	13.1 nM
CGCACUAUACAUGAGGAUCACCCAUGUUAUUAUGAGAUAGUCAGAAGGCAUUGUUAGUGAUAUUAUGAGGAUAUGAAUAGUGCG			156 nM	89.8 nM
AUGGUGCAGGUACAGGAUAUGUUGCUCGUAACAUGAGGAUCACCCAUGUACCUAUGAGAUUAAAUGCAGAAGGGUGCACACCAAA			538 nM	20.6 nM
AGAAAACAUGAGGAUCACCCAUGUGAGGAUAUGCAAAUAUAUACGAAAGAUUAUAAAAGCAGAAGGCACAAAAG	111 nM	130 nM		
GUACGGAAGGAGAAGGGCUAGGAGGUCCAGCUUAUGUGUGUUGCAACAUGAGGAUCACCCAUGUAGCAGGAUAUCCUUUGUACA	45.7 nM	265 nM		
CUGAAUAGAGGAUAUUGUACUGCUGACAUGAGGAUCACCCAUGUAUGUUAACUCGGCCGUCGAGAAGGCUAACAUA	42.8 nM	26.7 nM		
GGAGCCGAUACUGAGGAUAUUCAUAUUAAAACAUGAGGAUCACCCAUGUAGGCCAGAAGGCCUUGGGAGAAGGCAGAUCGGCUCC			417 nM	26 nM
UGUAUGGACAGAGGAUAUACGGAUAGGAUCUACUAUCUUCUUCAAAUAACAUGAGGAUCACCCAUGUAGAAGGCUGUCCAUACU	16.1 nM	35.1 nM		
UUAUUAUAUGUAGGAUAUGCAUAUUGUUAUUAUGCAGAAGGACAUGAGGAUCACCCAUGUAUAUUAUUAUUAUAUAUUAUAUAU	29.4 nM	48.8 nM		
AAGUAUAGAGGAUAUAGUAGGUACAACAUGAGGAUCACCCAUGUUCUUCAUAACGUAUUUCUAGAAGGCUGAUAAA	156 nM	353 nM		
